# Test results published in ChEMBL document CHEMBL4406880, “Design, synthesis, and bioactivity of dihydropyrimidine derivatives as kinesin spindle protein inhibitors” (Bioorg Med Chem, 2019).
# Key:
# Format in all cases: functional
# CAKI-1 = test: Growth inhibition of human Caki1 cells assessed as cell viability at 1 uM incubated for 48 hrs by sulforhodamine B assay; conditions: CAKI-1, 48 h, read-out: Activity
# SF-539 = test: Growth inhibition of human SF539 cells assessed as cell viability at 100 uM incubated for 48 hrs by sulforhodamine B assay; conditions: SF-539, 48 h, read-out: Activity
# HT-29 = test: Growth inhibition of human HT-29 cells assessed as cell viability at 0.001 uM incubated for 48 hrs by sulforhodamine B assay relative to control; conditions: HT-29, 48 h, read-out: Activity
# A549 = test: Growth inhibition of human A549/ATCC cells assessed as cell viability at 1 uM incubated for 48 hrs by sulforhodamine B assay; conditions: A549, 48 h, read-out: Activity
# How it was run: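 NCI-60 five-dose mode: five tenfold dilutions (0.01, 0.1, 1, 10, 100 µM) are applied for 48 h to cells in RPMI 1640 with 5% FBS at 37 °C. Endpoint is TCA fixation with sulforhodamine B read at 515 nm. % growth comes from the 0 h and control absorbances. GI50 is the concentration giving a 50% reduction in net cell growth.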
# LOX IMVI = test: Growth inhibition of human LOXIMVI cells assessed as cell viability at 0.1 uM incubated for 48 hrs by sulforhodamine B assay; conditions: read-out: Activity
# PC-3 = test: Growth inhibition of human PC3 cells assessed as cell viability at 0.001 uM incubated for 48 hrs by sulforhodamine B assay relative to control; conditions: PC-3, 48 h, read-out: Activity
# Malme-3M = test: Growth inhibition of human MALME-3M cells assessed as cell viability at 0.1 uM incubated for 48 hrs by sulforhodamine B assay; conditions: read-out: Activity
# SR = test: Growth inhibition of human SR cells assessed as cell viability at 100 uM incubated for 48 hrs by sulforhodamine B assay; conditions: read-out: Activity
# MDA-MB-435 [1] = test: Growth inhibition of human MDA-MB-435 cells assessed as cell viability at 0.1 uM incubated for 48 hrs by sulforhodamine B assay; conditions: MDA-MB-435, 48 h, read-out: Activity
# SF-268 = test: Growth inhibition of human SF268 cells assessed as cell viability at 1 uM incubated for 48 hrs by sulforhodamine B assay; conditions: SF-268, 48 h, read-out: Activity
# MDA-MB-435 [2] = test: Growth inhibition of human MDA-MB-435 cells assessed as cell viability at 0.001 uM incubated for 48 hrs by sulforhodamine B assay relative to control; conditions: MDA-MB-435, 48 h, read-out: Activity
# HOP-92 = test: Growth inhibition of human HOP92 cells incubated for 48 hrs by sulforhodamine B assay; conditions: HOP-92, 48 h
# How it was run: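 NCI-60 five-dose assay, SRB end-point, same culture conditions. Compound is tested at tenfold dilutions of 0.01, 0.1, 1, 10 and 100 µM for 48 h at 37 °C, with DMSO/PBS vehicle controls. Percentage growth at each concentration is taken against untreated cells and a time-zero plate. GI50 is 50% net growth decrease, TGI is total growth inhibition, and LC50 is 50% loss of initial cells.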
# DU-145 [3] = test: Growth inhibition of human DU145 cells assessed as cell viability at 0.1 uM incubated for 48 hrs by sulforhodamine B assay; conditions: DU-145, 48 h, read-out: Activity
# TK-10 = test: Growth inhibition of human TK10 cells assessed as cell viability at 1 uM incubated for 48 hrs by sulforhodamine B assay; conditions: TK-10, 48 h, read-out: Activity
# SNB-75 = test: Growth inhibition of human SNB75 cells assessed as cell viability at 0.1 uM incubated for 48 hrs by sulforhodamine B assay; conditions: SNB-75, 48 h, read-out: Activity
# NCI/ADR-RES [4] = test: Growth inhibition of human NCI/ADR-RES cells assessed as cell viability at 0.1 uM incubated for 48 hrs by sulforhodamine B assay; conditions: read-out: Activity
# RXF 393 = test: Growth inhibition of human RXF393 cells assessed as cell viability at 100 uM incubated for 48 hrs by sulforhodamine B assay; conditions: RXF 393, 48 h, read-out: Activity
# K562 = test: Growth inhibition of human K562 cells assessed as cell viability at 100 uM incubated for 48 hrs by sulforhodamine B assay; conditions: K562, 48 h, read-out: Activity
# DU-145 [5] = test: Growth inhibition of human DU145 cells assessed as cell viability at 1 uM incubated for 48 hrs by sulforhodamine B assay; conditions: DU-145, 48 h, read-out: Activity
# U-251 = test: Growth inhibition of human U251 cells incubated for 48 hrs by sulforhodamine B assay; conditions: U-251, 48 h
# How it was run: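 NCI-60 five-dose SRB assay. Cells were exposed for 48 h to tenfold dilutions of 0.01, 0.1, 1, 10 and 100 µM, in RPMI 1640 with 5% FBS. Plates fixed with TCA at the time of drug addition served as the time-zero reference. GI50 is the concentration giving a 50% reduction in net growth. TGI is total growth inhibition. LC50 is a net 50% loss of the initial cells.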
# SK-OV-3 = test: Growth inhibition of human SKOV3 cells assessed as cell viability at 0.001 uM incubated for 48 hrs by sulforhodamine B assay relative to control; conditions: SK-OV-3, 48 h, read-out: Activity
# BT-549 = test: Growth inhibition of human BT549 cells assessed as cell viability at 100 uM incubated for 48 hrs by sulforhodamine B assay; conditions: BT-549, 48 h, read-out: Activity
# SN12C = test: Growth inhibition of human SN12C cells assessed as cell viability at 1 uM incubated for 48 hrs by sulforhodamine B assay; conditions: read-out: Activity
# A498 = test: Growth inhibition of human A498 cells assessed as cell viability at 0.001 uM incubated for 48 hrs by sulforhodamine B assay relative to control; conditions: A498, 48 h, read-out: Activity
# T47D = test: Growth inhibition of human T47D cells assessed as cell viability at 0.1 uM incubated for 48 hrs by sulforhodamine B assay; conditions: read-out: Activity
# MCF7 = test: Growth inhibition of human MCF7 cells assessed as cell viability at 1 uM incubated for 48 hrs by sulforhodamine B assay; conditions: MCF7, 48 h, read-out: Activity
# NCI/ADR-RES [6] = test: Growth inhibition of human NCI/ADR-RES cells assessed as cell viability at 1 uM incubated for 48 hrs by sulforhodamine B assay; conditions: read-out: Activity
compound,measurement,setting,value
CC1=C(C(=O)OCc2ccccc2)C(c2ccc3c(c2)OCO3)n2c(nc3ccccc32)N1 (racemic),viability at 1 µM,CAKI-1,20%
same,viability at 100 µM,SF-539,13%
same,viability at 0.001 µM,HT-29,98%
same,viability at 1 µM,A549,40%
same,viability at 0.1 µM,LOX IMVI,93%
same,viability at 0.001 µM,PC-3,89%
same,viability at 0.1 µM,Malme-3M,87%
same,viability at 100 µM,SR,38%
same,viability at 0.1 µM,MDA-MB-435 [1],46%
same,viability at 1 µM,SF-268,32%
same,viability at 0.001 µM,MDA-MB-435 [2],93%
same,LC50 (concentration killing 50% of initial cells),HOP-92; read-out: LC50,> 100 µM
same,TGI,HOP-92; read-out: TGI,> 100 µM
same,LC50 (concentration killing 50% of initial cells),HOP-92; read-out: pLC50 (converted),> 100 µM
same,TGI,HOP-92; read-out: pTGI,> 100 µM
same,viability at 0.1 µM,DU-145 [3],109%
same,viability at 1 µM,TK-10,71%
same,viability at 0.1 µM,SNB-75,79%
same,viability at 0.1 µM,NCI/ADR-RES [4],86%
same,viability at 100 µM,RXF 393,15%
same,viability at 100 µM,K562,26%
same,viability at 1 µM,DU-145 [5],33%
same,GI50,U-251; read-out: GI50,0.46 µM
same,LC50,U-251; read-out: LC50,> 100 µM
same,TGI,U-251; read-out: TGI,> 100 µM
same,GI50,U-251; read-out: pGI50 (converted),0.427 µM
same,LC50,U-251; read-out: pLC50 (converted),> 100 µM
same,TGI,U-251; read-out: pTGI,> 100 µM
same,viability at 0.001 µM,SK-OV-3,99%
same,viability at 100 µM,BT-549,35%
same,viability at 1 µM,SN12C,42%
same,viability at 0.001 µM,A498,81%
same,viability at 0.1 µM,T47D,93%
same,viability at 1 µM,MCF7,14%
same,viability at 1 µM,NCI/ADR-RES [6],17%
